PAFAH2 inh – PAFAH2 enzyme inhibitors, primary screen, biochemical, fluorescence polarization, human; Platelet-activating factor acetylhydrolase 2, cytoplasmic (Homo sapiens), Q99487; recombinant PAFAH2, FP-rhodamine activity probe; inhibition, % at 3.39 µM; actives 0.99% (n = 340,000);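 active = inhibition above the mean over all tested compounds plus 3 SD, cut at about 30% in these data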;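 note: inhibitors block probe labeling of enzyme so polarization drops; 0% = enzyme with DMSO and 100% = wells lacking PAFAH2 protein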
PAFAH1B3 FP inh – PAFAH1B3 enzyme inhibitors, primary screen, biochemical, fluorescence polarization, human | Platelet-activating factor acetylhydrolase IB subunit alpha1 (Homo sapiens), Q15102 | recombinant PAFAH1B3, FP-rhodamine probe | inhibition, % at 3.39 µM | actives 0.28% (n = 340,000) | AID 492972, 2010;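 active = inhibition above the screen-wide average of all tested compounds plus 3 SD, cut at about 25% in these data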;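 note: 0% = enzyme with DMSO only and 100% = wells lacking PAFAH1B3 protein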
TDP2 absorb – human TDP2 enzyme inhibitors, primary screen, biochemical, epi absorbance, recombinant enzyme; inhibition, % at 12.8 µM; T5PNP hydrolysis, p-nitrophenol absorbance 415 nm; actives 0.34% (n = 370,000);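 active = inhibition above the mean of all tested compounds plus 3 SD, set per campaign, cut at about 25% in these data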;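 note: 0% = DMSO with enzyme and 100% = buffer with substrate but no TDP2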
Target sequence (O95551 whole entry, looked up): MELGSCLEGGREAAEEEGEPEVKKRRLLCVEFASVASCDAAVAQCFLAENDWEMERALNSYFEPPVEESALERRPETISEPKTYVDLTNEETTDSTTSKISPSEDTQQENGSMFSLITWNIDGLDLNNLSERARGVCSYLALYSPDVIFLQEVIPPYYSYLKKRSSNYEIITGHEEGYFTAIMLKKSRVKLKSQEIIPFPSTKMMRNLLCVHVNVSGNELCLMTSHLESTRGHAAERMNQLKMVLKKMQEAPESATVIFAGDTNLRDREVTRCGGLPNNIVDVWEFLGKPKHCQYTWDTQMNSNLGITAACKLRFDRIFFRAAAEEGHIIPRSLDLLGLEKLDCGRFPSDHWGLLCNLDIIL
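System – recombinant human TDP2 · Amount – 120 nM TDP2 per well · Buffer or medium – Mg2+-containing Tris-HCl buffer, pH 7.5 · Reagent – T5PNP substrate, 5 mM · Dosing – 12.8 µM single point, 1% DMSO · Incubation – 2 h at 37 °C · Measured by – epi absorbance · Read-out basis – percent inhibition · Benchmarks – high control without enzyme, low control DMSO plus TDP2 · Repeats – singlicate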
PAFAH1B2 FP inh – PAFAH1B2 enzyme inhibitors, primary screen, biochemical, fluorescence polarization, human. inhibition, % at 3.39 µM. recombinant PAFAH1B2, FP-rhodamine activity probe. actives 1.2% (n = 340,000). AID 492953, 2010. Platelet-activating factor acetylhydrolase IB subunit alpha2 (Homo sapiens), P68402;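 active = inhibition above the mean of all tested compounds plus 3 SD, cut at about 24% in these data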;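 note: 0% = enzyme with DMSO and 100% = wells lacking PAFAH1B2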
Apaf1 inhib – inhibitors of human Apaf-1 apoptosome, primary screen, biochemical, DEVD-Rh110 fluorescence, uHTS; Apoptotic protease-activating factor 1 (Homo sapiens), O14727; reconstituted apoptosome caspase-3 activity; inhibition, % at 20 µM; actives 0.71% (n = 330,000); AID 489030, 2010; active = inhibition of at least 40% at 20 µM;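 note: plate controls were DMSO wells for no effect and DEVD-CHO caspase inhibitor wells for full effect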
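Material: reconstituted apoptosome with Apaf-1, cytochrome c, caspase-9, procaspase-3, dATP. Technique: Rh110 fluorescence intensity. Buffer or medium: pH 7.5 Hepes buffer with CHAPS, BSA, DTT. Times: 30 min plus 50 min, RT.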
The depositor's hits bear a star; x = no result given. In the library only some 2.3% were active in any assay of this set; here they are far more common.

SMILES | PAFAH2 inh | PAFAH1B3 FP inh | TDP2 absorb | PAFAH1B2 FP inh | Apaf1 inhib
Oc1c(Br)c(Br)c(Br)c(Br)c1Br | 27.4 | 13.8 | x | 41.3* | 11.4
CCOC(=O)[C@]12Cc3cc(Cl)ccc3[C@H]1N(C1CCCCC1)C(=O)c1cc(OC)ccc12 | x | x | 5.7 | x | x
COc1ccc(OC)c(N2C(=O)NC(=O)/C(=C/c3ccc([N+](=O)[O-])s3)C2=O)c1 | 65.9* | 68.7* | 15.4 | 54.9* | 28.4
CCN1/C(=C/C=C/C2=[N+](CC)c3ccccc3C2(C)C)C(C)(C)c2ccccc21 | x | x | -0.6 | x | x
O=[N+]([O-])c1cc(O)c(O)c([N+](=O)[O-])c1 | 36.9* | 16.4 | -0.9 | 16.2 | -8.4
CN1/C(=C\C=C\C2=[N+](C)c3ccc4ccccc4c3C2(C)C)C(C)(C)c2ccccc21 | x | x | x | x | 89.5*
CC1Oc2cc3c(-c4c(O)cc(O)c5c(O)c6c(cc45)OC(C)C(C)C6=O)c(O)cc(O)c3c(O)c2C(=O)C1C (stereo not drawn) | 46.0* | 60.4* | x | 51.9* | 14.7
CCCOC(=O)c1ccc(-[n+]2c(-c3ccccc3)cc(-c3ccccc3)cc2-c2ccccc2)cc1 | -1.0 | -0.4 | -7.8 | 1.3 | 47.4*
COC(=O)C1=C(c2ccc(C(C)=O)cc2)C[C@@H]2CC[C@H]1N2C(=O)NCc1ccc(F)cc1 | -4.2 | 3.5 | 7.1 | 34.2* | -4.2
Cc1ccc(CN2C(=O)CN=C(c3ccccc3)c3ccccc32)cc1 | 9.5 | 1.1 | -3.7 | 28.1* | 11.4
O=C1NC(=S)N(c2ccc(F)cc2)C(=O)/C1=C/c1ccco1 | x | x | x | x | 70.3*
Nc1c(C(=O)NCc2ccco2)c2nc3ccccc3nc2n1CCN1CCCCC1 | -16.1 | -21.2 | 2.2 | -20.8 | 4.8
Brc1ccc2c(c1)-n1nncc1CNC2 | x | x | -12.7 | x | x
Cc1c(P(=S)(c2ccccc2)c2ccccc2)c2ccccc2n1C | x | x | 2.4 | x | x
O=C(c1ccccc1)N1Cc2cc(Br)ccc2-n2nncc2C1 | x | x | 0.8 | x | x
CCn1nc(-c2ccccc2)nc2c(=O)n(C)c(=O)nc1-2 | 57.7* | 69.8* | x | 39.0* | 97.8*
O=C(NCCN1CCC2(CC1)C(=O)NCN2c1ccccc1)c1ccc2ccccc2c1 | x | x | 3.8 | x | x
Cc1ccc(N2C(=O)NC(=O)/C(=C\c3ccoc3)C2=O)cc1 | 3.1 | 6.2 | -8.3 | -3.9 | 11.3
CC(C)C[C@H]1N=C(c2ccccc2)c2ccccc2N(CC(=O)NC(C)(C)C)C1=O | x | x | 7.4 | x | x
c1ccc(-c2nc3ccccc3nc2-c2ccc(CN3CCC(n4nnc5ccccc54)CC3)cc2)cc1 | x | x | -0.5 | x | x
C[C@@]12CC[C@@H](c3cc4c(cc3C1)OCO4)N2c1ccccc1 | x | x | 1.1 | x | x
CN(C)C(=O)Oc1noc2cc(Cl)ccc12 | 41.4* | 2.1 | 4.3 | 0.3 | -9.7
Cc1ccc(-n2c(C)cc(/C=C3/C(=O)NC(=O)N(Cc4ccco4)C3=O)c2C)cc1 | 6.1 | 0.5 | 0.3 | -2.9 | 2.6
O=C(NC1CCCCC1)N1Cc2cc(Br)ccc2-n2nncc2C1 | x | x | 10.0 | x | x
CCc1cc(=O)oc2cc(OCC(=O)N3C[C@H]4C[C@@H](C3)c3cccc(=O)n3C4)c(Cl)cc12 | 6.3 | 8.3 | -2.7 | 4.0 | 0.1
c1ccc(-c2[nH]c[n+](CC3CO3)c2-c2ccccc2)cc1 (stereo not drawn) | x | x | x | x | 51.1*
COc1ccc(OC)c(N2C(=O)/C(=C/c3ccco3)C(=O)NC2=S)c1 | x | x | x | x | 72.6*
COC(=O)C1=C(c2cccc(OCc3ccccc3)c2)C[C@@H]2CC[C@H]1N2C(=O)NCc1ccc(OC)c(OC)c1 | -0.3 | -3.0 | -4.0 | 26.3* | 25.2
Cn1cc(C(=O)OCC(=O)N2CCCCC2)c2ccccc21 | 1.0 | 5.2 | 1.1 | 5.5 | -7.1
O=C1NC(=S)N(c2ccc(F)cc2)C(=O)/C1=C\c1ccoc1 | 50.4* | 7.3 | x | 8.6 | x
